Here are results for 3 compounds from paper PMC2909692 (Nuclear medicine and biology, 2010).

Molecules are shown by their SMILES. pKi: −log10 of the molar value. “And” between values parts separate entries of the source, which are not always exact repeats. Identical values can stand only once. Like-named read-outs stand apart in the source and are kept apart here.

The target in data set [1] is dopamine transporter (DAT) (Rattus norvegicus, UniProt P23977). As to the kind of experiment: quantitative in vitro autoradiography with [125I]IPT on rat brain sections. It is filed as binding. The procedure, abridged: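 Brains from lesioned rats were frozen in OCT, and 20 μm coronal cryosections were desiccated 2 hrs at 4 °C, then stored at −70 °C. Sections were preincubated 20 min at room temperature in 50 mM Na2HPO4/0.32 M sucrose pH 7.4, then incubated 2 hrs with [125I]IPT (13-19 Bq/μL). Rinses: cold buffer 2 × 30 min, then cold water. Film exposure was 24 hrs with 125I homogenate standards (0.04-1.48 kBq/mg). Change = ((R−CB)−(L−CB))/(R−CB)×100, averaged over sections.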

The target of the next data set is VMAT2 (Rattus norvegicus, UniProt Q01827). As to the kind of experiment: small animal PET imaging with [18F]AV-133 in 6-OHDA unilateral lesioned rats. The format is in vivo. The method in brief: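 Male Sprague Dawley rats with a unilateral left 6-OHDA lesion passed an apomorphine rotation check (0.05 mg/kg s.c., day 21). Under 1.5-2.5% isoflurane, each received [18F]AV-133 (50-57 MBq) by tail vein and was imaged dynamically for 4 hrs (5 min frames, then 15 min frames). ROI analysis on reconstructed images gave % change = ((R striatum − cerebellum) − (L striatum − cerebellum))/(R striatum − cerebellum) × 100.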

In data set [2] the target is T1, SERT (Rattus norvegicus, UniProt P31652). It is filed as in vivo. The method in brief: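 Rats under 1.5-2.5% isoflurane were scanned on a Philips Mosaic animal PET after tail-vein [18F]FPBM (37-51 MBq lesioned; 43-57 MBq normal controls). Dynamic acquisition ran 4 hrs: 5-min frames for 2 hrs, then 15-min frames. Lesioned rats were apomorphine-screened (0.05 mg/kg s.c.) and rescanned 7-20 days later. ROI time-activity points were summed per region; left-striatum change = ((R−CB)−(L−CB))/(R−CB)×100.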

In data set [3] the target is T1, SERT. As to the kind of experiment: quantitative in vitro autoradiography with [18F]FPBM on rat brain sections. As to conditions: n = 3. It is filed as binding. The procedure, abridged:
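Coronal 20 μm cryostat sections from left-lesioned (6-OHDA) male Sprague Dawley rat brains were preincubated for 20 min at room temperature in 50 mM Tris/120 mM NaCl, pH 7.4, then dried. They were incubated for 1 hr at room temperature in that buffer containing [18F]FPBM (166-178 Bq/μL), rinsed cold 2 × 45 min, and exposed to film for 24 hrs with calibration standards. % change = ((R − cerebellum) − (L − cerebellum))/(R − cerebellum) × 100, averaged over rostral-striatum sections.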

Data set [4] has as its target T1, SERT. As to the kind of experiment: regional brain biodistribution of [18F]FPBM in PCA-treated and control rats. It is filed as in vivo. As to conditions: 60 min, n = 6. The procedure, abridged:
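Male Sprague Dawley rats (12, split into two groups) received PCA 5 mg/kg i.p. or saline daily for 2 consecutive days. Six days later they were given [18F]FPBM i.v. and killed under isoflurane 60 min post-injection. Radioactivity distribution was measured in brain regions only, not peripheral organs.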

The target in data set [5] is serotonin transporter (SERT). Particulars: read-out: Ki (affinity); in vitro binding assays; ref [23]-[25]; cited from earlier work.
The conditions of data set [6]: normal rats, ref [23]-[25], cited from earlier work.

dopamine transporter (DAT), sequence (P23977 whole entry): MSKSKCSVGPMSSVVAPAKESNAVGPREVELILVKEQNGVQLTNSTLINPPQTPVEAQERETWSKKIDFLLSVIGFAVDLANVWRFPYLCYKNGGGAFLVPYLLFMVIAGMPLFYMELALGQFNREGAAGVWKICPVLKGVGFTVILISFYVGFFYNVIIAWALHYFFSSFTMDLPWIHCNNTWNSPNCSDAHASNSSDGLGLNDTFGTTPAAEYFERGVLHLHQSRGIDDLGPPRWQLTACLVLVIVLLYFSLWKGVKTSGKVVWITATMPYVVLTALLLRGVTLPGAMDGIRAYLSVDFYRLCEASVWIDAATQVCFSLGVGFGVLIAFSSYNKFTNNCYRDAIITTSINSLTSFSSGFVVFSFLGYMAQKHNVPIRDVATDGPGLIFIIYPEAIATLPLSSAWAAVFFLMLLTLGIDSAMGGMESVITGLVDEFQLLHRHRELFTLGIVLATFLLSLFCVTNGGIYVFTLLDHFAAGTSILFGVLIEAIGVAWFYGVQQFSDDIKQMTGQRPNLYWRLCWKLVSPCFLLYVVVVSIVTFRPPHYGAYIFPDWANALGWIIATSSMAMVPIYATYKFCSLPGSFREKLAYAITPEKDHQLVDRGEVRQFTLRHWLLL
T1 sequence (P31652 whole entry): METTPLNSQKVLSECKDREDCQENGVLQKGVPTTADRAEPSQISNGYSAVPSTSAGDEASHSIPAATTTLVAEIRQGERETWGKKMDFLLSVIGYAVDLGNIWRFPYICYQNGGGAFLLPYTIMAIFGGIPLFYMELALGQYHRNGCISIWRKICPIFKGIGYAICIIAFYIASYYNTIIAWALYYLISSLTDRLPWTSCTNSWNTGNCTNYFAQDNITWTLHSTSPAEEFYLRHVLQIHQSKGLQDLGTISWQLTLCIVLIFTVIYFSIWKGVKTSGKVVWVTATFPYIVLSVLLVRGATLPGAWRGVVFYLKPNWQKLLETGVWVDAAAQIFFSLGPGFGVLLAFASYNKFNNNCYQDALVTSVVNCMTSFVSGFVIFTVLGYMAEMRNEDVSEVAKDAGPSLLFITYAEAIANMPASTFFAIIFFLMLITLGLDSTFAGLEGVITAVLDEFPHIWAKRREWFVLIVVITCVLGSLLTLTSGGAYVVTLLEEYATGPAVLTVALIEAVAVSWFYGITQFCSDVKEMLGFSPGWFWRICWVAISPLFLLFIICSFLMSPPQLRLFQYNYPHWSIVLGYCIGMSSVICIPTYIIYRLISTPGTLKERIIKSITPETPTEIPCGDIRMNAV
VMAT2, sequence (Q01827 whole entry): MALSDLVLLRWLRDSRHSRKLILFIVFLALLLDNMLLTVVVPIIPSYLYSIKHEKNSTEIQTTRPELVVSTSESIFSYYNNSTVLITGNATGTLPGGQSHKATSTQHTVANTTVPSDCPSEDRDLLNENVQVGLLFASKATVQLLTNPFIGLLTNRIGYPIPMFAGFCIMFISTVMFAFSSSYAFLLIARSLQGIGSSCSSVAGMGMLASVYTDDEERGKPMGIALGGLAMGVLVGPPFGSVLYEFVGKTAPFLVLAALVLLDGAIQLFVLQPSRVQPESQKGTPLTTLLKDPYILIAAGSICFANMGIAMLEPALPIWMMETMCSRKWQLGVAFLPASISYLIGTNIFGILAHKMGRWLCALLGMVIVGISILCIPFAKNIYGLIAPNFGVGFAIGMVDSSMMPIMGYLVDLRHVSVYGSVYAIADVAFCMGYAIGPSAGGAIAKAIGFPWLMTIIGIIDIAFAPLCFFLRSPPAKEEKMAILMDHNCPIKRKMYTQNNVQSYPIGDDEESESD

Turning to `COC(=O)C1C(c2ccc(Cl)cc2)CC2CCC1N2CC=C[125I]` (stereo not drawn) [[^125I]IPT, N-(3′-[^125I]-iodopropen-2′-yl)-2-beta-carbomethoxy-3-beta-(4-chlorophenyl) tropane], the “percent change in binding in the left striatum (in vitro autoradiography)” value was −66% in data set [1] (6-OHDA lesioned rat #1), −56% in data set [1] (6-OHDA lesioned rat #2) and −81% in data set [1] (6-OHDA lesioned rat #3).

As for `COc1cc2c(cc1OCCCF)CCN1CC(CC(C)C)C(O)CC21` (single isomer, unassigned; (+)) [[^18F]AV-133, (+)-2-Hydroxy-3-isobutyl-9-(3-fluoropropoxy)-10-methoxy-1,2,3,4,6,7-hexahydro-11bH-benzo[a]quinolizine], the “percent binding change in the left striatum (PET)” value at VMAT2 (6-OHDA lesioned rat #1, n = 1) is reported as −87%; on VMAT2 (6-OHDA lesioned rat #2, n = 1) it was −72%; on VMAT2 (6-OHDA lesioned rat #3, n = 1), −91%.

As for `CN(C)Cc1cc(OCCC[18F])ccc1Sc1ccccc1N` [[^18F]FPBM, 2-(2′-((dimethylamino)methyl)-4′-(3-[^18F]-fluoropropoxy)phenylthio)benzenamine], the “percent binding change in the left striatum (PET), individual scans” value at SERT [2] (6-OHDA lesioned rat #1, 10 days between scans) is −12% and −10%; at SERT [2] (6-OHDA lesioned rat #2, 20 days between scans), −1% and −7%; on SERT [2] (6-OHDA lesioned rat #3, 7 days between scans), −42% and −44%. Moreover, the “average percent binding change in the left striatum (PET)” value is given as −11% on SERT [2] (6-OHDA lesioned rat #1, n = 2 scans); −4% at SERT [2] (6-OHDA lesioned rat #2, n = 2 scans); −43% on SERT [2] (6-OHDA lesioned rat #3, n = 2 scans); “+0.5%” on SERT [2] (normal control rats, n = 2 separate rats, left vs right striatum). For the same compound, at SERT [2] (normal control rats, individual values), the “percent binding change in the left striatum (PET), individual rats” value is “+4.5% and −3.5%”. Further, the “averaged percent binding reduction of the left rostral striatum brain sections (in vitro autoradiography)” value is recorded as −5.9% on SERT [3] (6-OHDA lesioned rat #1, rostral striatum sections); “+2.3%” at SERT [3] (6-OHDA lesioned rat #2, rostral striatum sections); −37.3% on SERT [3] (6-OHDA lesioned rat #3, rostral striatum sections). For the same compound, the “ratio vs. CB ± SD, cerebellum” value on SERT [4] (PCA-treated rats) was 1.00 ± 0.34; on SERT [4] (control rats), 1.00 ± 0.33. Moreover, the figures for the “ratio vs. CB ± SD, cortex” value at SERT [4] (PCA-treated rats) and on SERT [4] (control rats) were 1.93 ± 0.58 and 3.39 ± 1.28, respectively. For the same compound, the “ratio vs. CB ± SD, hippocampus” value on SERT [4] (PCA-treated rats) is on record as 2.29 ± 0.56; on SERT [4] (control rats), 3.09 ± 1.10. Besides, the “ratio vs. CB ± SD, hypothalamus” value on SERT [4] (PCA-treated rats) is reported as 3.87 ± 0.88; at SERT [4] (control rats) it was 4.61 ± 1.44. Further, the “ratio vs. CB ± SD, remainder” value on SERT [4] (PCA-treated rats) turned out to be 2.27 ± 0.53; on SERT [4] (control rats), 3.12 ± 1.12. The “ratio vs. CB ± SD, striatum” value was 2.90 ± 1.00 on SERT [4] (PCA-treated rats) and 3.70 ± 1.21 at SERT [4] (control rats). The pKi in data set [5] was 9.42. In data set [6] (2 min post-injection), the brain uptake is 0.99 % dose/g. For the same compound, in data set [6] (120 min post-injection), the “target to non-target ratio” value is recorded as 7.7.
